Assay [1] deals with HUVEC. In words: Stimulation of angiogenesis of HUVEC assessed as increase in cord length formation after 36 hrs by Matrigel based tube formation assay. Type of assay: functional, cell-based. The conditions noted are these: Homo sapiens. The method in brief: (§1)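 HUVEC or CB1 siRNA-knockdown HUVEC at 90% confluence harvested with versene, spun 600g 5 min, resuspended in serum-free RPMI 1640 with drug (optionally 1 µM O-1918); 40 000 cells/well on gelled 1:1 RPMI/Matrigel, with or without UV irradiation, 36 h at 37 °C. Fixed with Diff-Quick; total tube length from three random 10× fields; triplicate, three experiments; percent increase over vehicle, mean ± SEM; bFGF 5 ng/mL positive control.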

Assay [2] concerns HUVEC. In words: Stimulation of angiogenesis of irradiated HUVEC assessed as increase in cord length formation after 36 hrs by Matrigel based tube formation assay. The format is functional, cell-based. The conditions noted are these: Homo sapiens. A digest of the protocol: as §1
The target of assay [3] is Matrix metalloproteinase-9 (Homo sapiens) (UniProt P14780). Briefly: Stimulation of MMP9 activity in CB1 receptor knockout HUVEC assessed as increase in enzyme activity at 1 uM relative to control. The format is cell-based. The method in brief:
(§2)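 HUVEC or CB1 siRNA-knockdown HUVEC (electroporated, 1.5 µg siRNA) grown to 90% confluence in six-well plates, treated with drug (optionally with 1 µM O-1918) with or without UV irradiation (1-15 min, 280-315 nm), 24 h at 37 °C. Conditioned media mixed with DQ gelatin (6 µg/mL), 24 h at 37 °C dark; fluorescence 485/530 nm against collagenase standard curve; triplicate; percent over vehicle, mean ± SEM of three experiments.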

The target in assay [4] is 72 kDa type IV collagenase (Homo sapiens) (UniProt P08253). Briefly: Stimulation of MMP2 activity in CB1 receptor knockout HUVEC assessed as increase in enzyme activity in presence of 1 uM anandamide receptor antagonist O-1918 relative to control. The format is functional, cell-based. The method in brief:
as §2

The target in assay [5] is Matrix metalloproteinase-9 (Homo sapiens) (UniProt P14780). In words: Stimulation of MMP9 activity in CB1 receptor knockout HUVEC assessed as increase in enzyme activity in presence of 1 uM anandamide receptor antagonist O-1918 relative to control. Type of assay: functional, cell-based. A digest of the protocol: as §2
Matrix metalloproteinase-9 (Homo sapiens), sequence (P14780 whole entry): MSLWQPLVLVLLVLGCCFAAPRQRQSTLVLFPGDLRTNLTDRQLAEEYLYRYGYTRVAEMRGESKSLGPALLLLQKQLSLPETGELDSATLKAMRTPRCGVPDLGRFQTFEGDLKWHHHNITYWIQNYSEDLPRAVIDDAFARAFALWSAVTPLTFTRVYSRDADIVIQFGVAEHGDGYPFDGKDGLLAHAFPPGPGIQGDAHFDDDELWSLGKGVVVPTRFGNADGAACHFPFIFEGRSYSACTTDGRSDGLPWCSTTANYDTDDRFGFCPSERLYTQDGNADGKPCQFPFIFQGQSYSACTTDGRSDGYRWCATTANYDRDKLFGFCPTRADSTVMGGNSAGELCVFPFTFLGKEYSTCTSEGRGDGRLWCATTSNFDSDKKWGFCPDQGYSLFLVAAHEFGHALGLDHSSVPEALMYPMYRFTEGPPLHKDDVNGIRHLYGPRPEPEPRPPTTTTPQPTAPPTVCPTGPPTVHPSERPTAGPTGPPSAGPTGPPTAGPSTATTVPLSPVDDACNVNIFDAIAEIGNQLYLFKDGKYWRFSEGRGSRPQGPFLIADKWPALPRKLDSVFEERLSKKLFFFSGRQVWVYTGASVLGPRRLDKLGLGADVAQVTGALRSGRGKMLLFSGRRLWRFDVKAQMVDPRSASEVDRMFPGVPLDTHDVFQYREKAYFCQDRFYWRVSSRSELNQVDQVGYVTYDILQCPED
The test system of assay [6] is HUVEC. In words: Increase in cell migration of irradiated HUVEC at 10 nM relative to control. The format is functional, Homo sapiens. The method in brief:
(§3)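 Cells harvested with versene, resuspended in RPMI 1640 with 0.1% BSA; 30 000 cells loaded in bottom well of 48-well microchemotaxis chamber under collagen IV-coated (0.1 mg/mL) 10 µm polyester filter, inverted 2 h at 37 °C; upper wells given drug in RPMI/0.1% BSA, 6 h at 37 °C. Filters fixed and stained with Diff-Quick; migrated cells counted at well centre, ×20. UV irradiation 1-15 min at 280-315 nm, 10 in. distance.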

Assay [7] has as its system HUVEC. Briefly: Increase in cell migration of irradiated HUVEC at 100 nM relative to control. The format is functional, Homo sapiens. A digest of the protocol:
as §3

The subject of assay [8] is HUVEC. In words: Increase in cell migration of irradiated HUVEC at 1 uM relative to control. The format is functional, Homo sapiens. A digest of the protocol:
as §3

Assay [9] relates to HUVEC. Briefly: Stimulation of angiogenesis of irradiated CB1 receptor knockout HUVEC assessed as increase in cord length formation after 36 hrs at 10 nM by Matrigel based tube formation assay. Type of assay: functional, Homo sapiens. The method in brief:
as §1

For assay [10], the system named is HUVEC. Briefly: Stimulation of angiogenesis of irradiated CB1 receptor knockout HUVEC assessed as increase in cord length formation after 36 hrs at 100 nM by Matrigel based tube formation assay. The format is functional, Homo sapiens. A digest of the protocol:
as §1

Assay [11] concerns HUVEC. In words: Stimulation of angiogenesis of irradiated CB1 receptor knockout HUVEC assessed as increase in cord length formation after 36 hrs at 1 uM by Matrigel based tube formation assay. Type of assay: functional, Homo sapiens. A digest of the protocol:
as §1

Assay [12] has as its system HUVEC. Briefly: Stimulation of angiogenesis of CB1 receptor knockout HUVEC assessed as increase in cord length formation after 36 hrs by Matrigel based tube formation assay. The format is functional, Homo sapiens. A digest of the protocol:
as §1

The subject of assay [13] is HUVEC. In words: Stimulation of angiogenesis of irradiated CB1 receptor knockout HUVEC assessed as increase in cord length formation after 36 hrs at 1 uM in presence of 1 uM anandamide receptor antagonist O-1918 by Matrigel based tube formation assay. Type of assay: functional, cell-based. The conditions noted are these: Homo sapiens. A digest of the protocol: as §1

Assay [14] concerns HUVEC. Briefly: Stimulation of angiogenesis of CB1 receptor knockout irradiated HUVEC assessed as increase in cord length formation after 36 hrs by Matrigel based tube formation assay. The format is functional, cell-based. The conditions noted are these: Homo sapiens. The method in brief: as §1
Assay [15] concerns the target 72 kDa type IV collagenase (Homo sapiens) (UniProt P08253). In words: Stimulation of MMP2 activity in HUVEC assessed as increase in enzyme activity at 10 nM relative to control. Type of assay: cell-based. A digest of the protocol:
as §2

Assay [16] addresses Matrix metalloproteinase-9 (Homo sapiens) (UniProt P14780). Briefly: Stimulation of MMP9 activity in HUVEC assessed as increase in enzyme activity at 10 nM relative to control. Type of assay: cell-based. The method in brief: as §2
In assay [17] the target is 72 kDa type IV collagenase (Homo sapiens) (UniProt P08253). In words: Stimulation of MMP2 activity in HUVEC assessed as increase in enzyme activity at 100 nM relative to control. A digest of the protocol:
as §2

The target in assay [18] is Matrix metalloproteinase-9 (Homo sapiens) (UniProt P14780). Briefly: Stimulation of MMP9 activity in HUVEC assessed as increase in enzyme activity at 100 nM relative to control. A digest of the protocol:
as §2

For assay [19], the target named is 72 kDa type IV collagenase (Homo sapiens) (UniProt P08253). In words: Stimulation of MMP2 activity in HUVEC assessed as increase in enzyme activity at 1 uM relative to control. The method in brief:
as §2

Assay [20] has as its target Matrix metalloproteinase-9 (Homo sapiens) (UniProt P14780). Briefly: Stimulation of MMP9 activity in HUVEC assessed as increase in enzyme activity at 1 uM relative to control. The format is cell-based. The method in brief:
as §2

In assay [21] the target is 72 kDa type IV collagenase (Homo sapiens) (UniProt P08253). In words: Stimulation of MMP2 activity in CB1 receptor knockout HUVEC assessed as increase in enzyme activity at 10 nM relative to control. Type of assay: cell-based. The method in brief:
as §2

The target of assay [22] is Matrix metalloproteinase-9 (Homo sapiens) (UniProt P14780). In words: Stimulation of MMP9 activity in CB1 receptor knockout HUVEC assessed as increase in enzyme activity at 10 nM relative to control. The method in brief:
as §2

In assay [23] the target is 72 kDa type IV collagenase (Homo sapiens) (UniProt P08253). In words: Stimulation of MMP2 activity in CB1 receptor knockout HUVEC assessed as increase in enzyme activity at 100 nM relative to control. The format is cell-based. A digest of the protocol: as §2
72 kDa type IV collagenase (Homo sapiens), sequence (P08253 110-660 limits assumed): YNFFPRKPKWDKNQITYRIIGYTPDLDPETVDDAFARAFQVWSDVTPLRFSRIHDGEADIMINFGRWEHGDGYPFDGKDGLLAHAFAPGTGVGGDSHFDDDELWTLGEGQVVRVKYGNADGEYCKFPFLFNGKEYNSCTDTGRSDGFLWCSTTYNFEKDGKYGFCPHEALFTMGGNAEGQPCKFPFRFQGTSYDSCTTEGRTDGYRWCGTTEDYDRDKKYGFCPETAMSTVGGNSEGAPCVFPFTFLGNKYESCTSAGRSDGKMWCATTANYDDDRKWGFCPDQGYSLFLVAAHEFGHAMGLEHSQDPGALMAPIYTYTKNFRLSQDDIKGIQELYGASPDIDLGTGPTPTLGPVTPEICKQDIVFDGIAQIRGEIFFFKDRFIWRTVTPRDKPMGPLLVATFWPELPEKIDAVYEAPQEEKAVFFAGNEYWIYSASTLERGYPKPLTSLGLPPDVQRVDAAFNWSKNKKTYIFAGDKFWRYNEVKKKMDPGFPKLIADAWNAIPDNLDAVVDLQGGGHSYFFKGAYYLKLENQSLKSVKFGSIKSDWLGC
Assay [24] has as its target Matrix metalloproteinase-9 (Homo sapiens) (UniProt P14780). Briefly: Stimulation of MMP9 activity in CB1 receptor knockout HUVEC assessed as increase in enzyme activity at 100 nM relative to control. A digest of the protocol:
as §2

In assay [25] the target is 72 kDa type IV collagenase (Homo sapiens) (UniProt P08253). In words: Stimulation of MMP2 activity in CB1 receptor knockout HUVEC assessed as increase in enzyme activity at 1 uM relative to control. Type of assay: cell-based. The method in brief: as §2
Assay [26] addresses Cannabinoid receptor 1 (Homo sapiens, UniProt P21554). Briefly: Displacement of [3H]CP-55-940 from human recombinant CB1 receptor expressed in COS cells. Type of assay: cell-based.
In assay [27] the target is Cannabinoid receptor 2 (Homo sapiens, UniProt P34972). In words: Displacement of [3H]CP-55-940 from human recombinant CB2 receptor expressed in COS cells. Type of assay: cell-based.
Cannabinoid receptor 2, sequence (P34972 whole entry): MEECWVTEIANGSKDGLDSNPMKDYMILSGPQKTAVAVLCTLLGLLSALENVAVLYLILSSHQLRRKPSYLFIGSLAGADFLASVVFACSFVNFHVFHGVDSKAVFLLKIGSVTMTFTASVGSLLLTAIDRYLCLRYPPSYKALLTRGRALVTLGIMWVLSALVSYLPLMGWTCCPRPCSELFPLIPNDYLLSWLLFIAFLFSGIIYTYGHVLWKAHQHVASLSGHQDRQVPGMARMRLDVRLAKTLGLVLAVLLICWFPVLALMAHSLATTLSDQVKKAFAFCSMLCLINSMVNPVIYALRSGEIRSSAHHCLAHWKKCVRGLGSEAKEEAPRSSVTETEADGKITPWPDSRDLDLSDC

The term pKi denotes the negative decadic logarithm of the Ki, by convention in mol/L.

pKi: −log10 of the molar value. Activity calls are given as the source filed them. No cut-off for these calls is given here.

Cannabinoid receptor 1, sequence (P21554 whole entry): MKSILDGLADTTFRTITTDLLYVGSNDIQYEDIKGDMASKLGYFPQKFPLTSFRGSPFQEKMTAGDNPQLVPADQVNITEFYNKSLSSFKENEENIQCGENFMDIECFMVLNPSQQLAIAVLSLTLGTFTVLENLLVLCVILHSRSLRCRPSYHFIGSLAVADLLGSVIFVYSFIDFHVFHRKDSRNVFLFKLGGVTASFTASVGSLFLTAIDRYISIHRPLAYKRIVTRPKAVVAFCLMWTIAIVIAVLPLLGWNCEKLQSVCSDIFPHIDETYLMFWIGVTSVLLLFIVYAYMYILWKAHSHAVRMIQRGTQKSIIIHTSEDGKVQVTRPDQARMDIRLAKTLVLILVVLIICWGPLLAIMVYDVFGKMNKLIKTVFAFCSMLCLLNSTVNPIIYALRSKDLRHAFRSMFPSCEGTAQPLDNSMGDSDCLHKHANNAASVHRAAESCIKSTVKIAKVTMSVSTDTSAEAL

For `C[C@H](CO)NC(=O)CCC/C=C\C/C=C\C/C=C\C/C=C\CCOC(=O)c1cc(I)ccc1N=[N+]=[N-]`, the Activity result was “Dose-dependent effect” in assay [1]; 18% in assay [6]; 35% in assay [7]; 54% in assay [8]; 21% in assay [9]; 30% in assay [10]. The Activity in assay [11] is 47%; in [12] it was 8%; in assay [14] it was “Dose-dependent effect”. Further, in assay [2], the result was Active. The outcome in [3], in [4], in assay [5], in assay [13], in assay [15] and in assay [16] was inactive. Moreover, the result in [17], in assay [18], in [19], in assay [20], in assay [21] and in assay [22] was inactive. The result in [23], in [24] and in [25] was inactive.

Consider `CCCCC/C=C\C/C=C\C/C=C\C/C=C\CCCC(=O)N[C@H](C)CO`, for which the Activity amounted to 33% in assay [3]; 5% in assay [15]; 20% in assay [16]; 28% in [17]; 5% in [18]; 20% in assay [19]. In addition, the Activity in assay [20] was 28%; in assay [21], 10%; in [22], 25%; in assay [23] it was 33%; in assay [24] it was 10%; in [25], 25%.

Consider `C[C@H](CO)NC(=O)CCC/C=C\C/C=C\C/C=C\C/C=C\CCOC(=O)c1cccc2c1OC(C)(C(C)(C)C)O2` (stereo partly drawn), for which the results for the pKi in [26] and in assay [27] were 5.55 and 5.99, respectively. In addition, the outcome in [3], in [4], in assay [5], in assay [15], in assay [16] and in [17] was inactive. Further, the outcome in assay [18], in assay [19], in assay [20], in [21], in assay [22] and in [23] was inactive. Also, the result in assay [24] and in [25] was inactive. Further, the Activity in assay [6] turned out to be 27%; in [7], 40%; in assay [8], 55%. Moreover, the result in assay [12] (Homo sapiens) and in [14] was Active.
